Source: PubChem
UPR CHOP act: activators of apoptotic CHOP UPR arm, primary screen, cell-based, CHO-CHOP luciferase reporter, luminescence, uHTS; UPR activation; percent of tunicamycin response over DMSO baseline; activation, % at 10 µM; 0.34% of 330,000 active; AID 449763, 2010;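 active means at 10 µM dose, activation of 40% or more, normalized to positive control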;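 further: 100% = tunicamycin at 10 µg/mL and 0% = DMSO alone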
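Test system: CHO CHOP reporter cells. Input: 500 CHO-CHOP cells per well. Medium: F12 with 10% FBS. Technique: luciferase luminescence. Measure: percent activation relative to tunicamycin control. Dosing: 10 µM compound, 0.5% DMSO. Timing: 16-18 h cell attachment, then 6 h compound exposure, 37 °C.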
Dynein transport: inhibitors of GR-EGFP nuclear translocation, primary screen, dynein cargo transport inhibitor project, imaging, high-content, 3617.4 mouse cells; 0.47% of 220,000 active; z-score, hits read low; test concentration mostly 20 µM; stimulated with dexamethasone, 1 µM; stronger effect = lower value;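 active means plate z-score of nuclear minus cytoplasmic receptor signal below a set negative limit, without overly bright fluorescence or cell loss, cut at about -3.5 in these data, passing the limit was not always enough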;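 further: z-score of nuclear minus cytoplasmic ring GR-EGFP intensity difference per well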
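Also added: dexamethasone, 1.0 µM final. Medium: tet-free, stripped-serum medium. Detection: fixed, Hoechst-stained cells imaged at 10x for EGFP. Read-out: nuclear-to-cytoplasmic GR-EGFP distribution per well. Times: induction 48 h, compound 1 h, agonist 30 min.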
MDM2 E3 inh: MDM2-luciferase reporter signal enhancers, primary screen, MDM2 E3 ligase inhibitor project, cell-based, luminescence, 1536-well. AID 1230, 2008. signal enhancement, % at 5 µM. E3 ubiquitin-protein ligase Mdm2 (Homo sapiens), Q00987. cell-based MDM2 ubiquitination luciferase reporter, 2 h; 0 = plate control, 100 = twice control, blank-subtracted. 0.11% of 210,000 active;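 active means signal enhancement of 30% or more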;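 further: luminescence tracks abundance of the self-degrading MDM2-luciferase fusion protein; higher signal means inhibition of MDM2 E3 ligase activity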
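Assay system: stable mammalian line carrying autodegrading MDM2–luciferase fusion reporter; Input: 2000 cells in each well; Compound dosing: single-point 5 µM; Schedule: 2 h compound exposure at 37 °C; Signal: SteadyLite luciferase luminescence after 15 min room-temperature reagent incubation; Evaluation: % luminescence enhancement versus blank-corrected plate control mean; Benchmarks: plate controls and plate blanks.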
Beta2AR agonist: beta2AR agonists driving receptor internalization, primary screen, cell-based, FAP fluorogen, flow cytometry | Beta-2 adrenergic receptor (Homo sapiens), P07550 | Am2.2-beta2AR cells | response, % (test concentration not listed) | 0.43% of 340,000 active | AID 504454, 2011;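 active means response above a set limit, near 3 SD of response in nonfluorescent compounds, cut at about 42% in these data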
Target sequence (P07550 whole entry, looked up): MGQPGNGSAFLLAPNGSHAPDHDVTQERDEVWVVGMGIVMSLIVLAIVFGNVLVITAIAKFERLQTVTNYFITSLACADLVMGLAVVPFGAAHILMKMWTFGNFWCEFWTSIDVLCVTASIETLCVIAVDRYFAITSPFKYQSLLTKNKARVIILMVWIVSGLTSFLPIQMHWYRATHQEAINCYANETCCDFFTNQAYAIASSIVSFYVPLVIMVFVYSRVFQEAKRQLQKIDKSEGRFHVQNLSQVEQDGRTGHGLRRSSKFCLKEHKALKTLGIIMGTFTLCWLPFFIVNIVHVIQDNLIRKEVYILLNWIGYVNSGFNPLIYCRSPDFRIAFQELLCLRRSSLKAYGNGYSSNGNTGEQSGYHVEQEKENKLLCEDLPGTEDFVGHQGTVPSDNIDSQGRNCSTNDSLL
XBP1 UPR activ: activators of adaptive XBP1 UPR arm, primary screen, cell-based, CHO-XBP1 luciferase reporter, luminescence, uHTS. 0.33% of 330,000 active. IRE1-XBP1 UPR activation; percent of tunicamycin response, DMSO as zero. activation, % at 20 µM;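 active means versus positive control, 20 µM dose yields 30% or more activation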;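 further: 100% = tunicamycin at 10 µg/mL and 0% = DMSO only wells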
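Material: CHO cell line with stable XBP1 luciferase reporter; schedule: 16-18 h cell attachment at 37 °C, then 6 h compound exposure; signal: glow luminescence from Steady-Glo reagent; medium: serum-containing F12 medium, 10% FBS; benchmarks: tunicamycin 10 µg/mL and vehicle-only wells; read-out: percent activation relative to tunicamycin reference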
Mdm2 MdmX PPI: inhibitors of human Mdm2-MdmX association, primary screen, cell-based, luminescence, split luciferase, SaOS-2, uHTS | Protein Mdm4 (Homo sapiens) + E3 ubiquitin-protein ligase Mdm2 (Homo sapiens), … | SaOS-2 split-luciferase Mdm2/MdmX complementation | inhibition, % at 8 µM | 3% of 330,000 active | AID 485346, 2010;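 active means inhibition of at least 50% at 8 µM in the primary screen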
Mdm2 MdmX conf: Mdm2-MdmX complex disruptors, retested hits, confirmation, luminescence, single concentration; shares compounds with Mdm2 MdmX PPI; Mdm2-MdmX binding, luminescent assay; inhibition, % at 8 µM; 55% of 10,000 active; AID 489028, 2010; in the data active means inhibition above about 40%
Full FLuc ctr: full-length luciferase signal inhibition, confirmation, counter-screen for Mdm2/MdmX interaction inhibitor project, cell-based, single concentration, SaOS-2; shares compounds with Mdm2 MdmX PPI; SaOS-2 full-length luciferase counterscreen, luminescence; inhibition, % at 8 µM; 77% of 6,200 active;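 active means mean inhibition at 8 µM reaching about 37%, which flags the compound as non-specific, limit read from the data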;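 further: p53-null SaOS-2 cells with luciferase driven by a doxycycline-inducible promoter; compound on cells about two nights before reading with doxycycline added after day one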
The depositor's hits bear a star. Rows were chosen to be rich in hits. Some 3.7% of all compounds tested hit in one or more screens of this group.

Cc1ccc(/C=[N+](/C)[O-])cc1 was read as UPR CHOP act -1, Dynein transport 1.8, MDM2 E3 inh 0, Beta2AR agonist 6, XBP1 UPR activ -3 and Mdm2 MdmX PPI -6.
Screening O=c1[nH]cnc(O)c1C(c1ccc([N+](=O)[O-])cc1)c1c(O)nc[nH]c1=O returned UPR CHOP act -2, Beta2AR agonist -1, XBP1 UPR activ 2 and Mdm2 MdmX PPI 14.
For COc1cccc(NC(=O)Cn2nnc(C(=O)Nc3cc(Cl)ccc3OC)c2N)c1 the results were UPR CHOP act 1, Beta2AR agonist 0, XBP1 UPR activ 0, Mdm2 MdmX PPI 90*, Mdm2 MdmX conf 49* and Full FLuc ctr 22.
COc1ccc2cc3c(N)nn(C(=O)Cc4c[nH]c5ccccc45)c3nc2c1 was read as UPR CHOP act -4, Dynein transport -0.84, MDM2 E3 inh -38, Beta2AR agonist 16, XBP1 UPR activ -3, Mdm2 MdmX PPI 93*, Mdm2 MdmX conf 98* and Full FLuc ctr 52*.
Screening CCc1ccc(Nc2n[n+](-c3ccccc3)c(/C=C/c3ccccc3)s2)cc1 returned UPR CHOP act -9, XBP1 UPR activ -4, Mdm2 MdmX PPI 52* and Mdm2 MdmX conf -31.
COc1ccc(CN(CCC(c2ccc(F)cc2)C2CCOC(C)(C)C2)C(=O)c2ccco2)cc1 (centres undefined) was read as UPR CHOP act 6, Dynein transport -0.28, MDM2 E3 inh -3, Beta2AR agonist 0, XBP1 UPR activ 7, Mdm2 MdmX PPI 76*, Mdm2 MdmX conf 53* and Full FLuc ctr 131*.
For O=C(NC1CCCCC1)C1CC(=O)N(Cc2ccccc2)C1 (centres undefined) the results were UPR CHOP act -2, Beta2AR agonist 3, XBP1 UPR activ 1 and Mdm2 MdmX PPI 8.
Screening COc1ccc(/C=C/C(=O)N(C)CC(=O)Nc2cccc(F)c2)cc1S(=O)(=O)N1CCCCC1 returned UPR CHOP act -1, Beta2AR agonist 1, XBP1 UPR activ -4, Mdm2 MdmX PPI 52*, Mdm2 MdmX conf 55* and Full FLuc ctr 69*.
Screening CC(C)N1CCc2c(sc(NC(=O)CCS(=O)(=O)c3ccccc3)c2C#N)C1 returned UPR CHOP act 0, Beta2AR agonist 3, XBP1 UPR activ -3 and Mdm2 MdmX PPI 14.
`COc1ccc(Cn2cccc(NC(=O)Nc3cccc(C#N)c3)c2=O)cc1` gave UPR CHOP act -1, Dynein transport -0.42, MDM2 E3 inh -21, Beta2AR agonist 29, XBP1 UPR activ 0, Mdm2 MdmX PPI 67* and Mdm2 MdmX conf 7.
For Cc1cc(NC(=O)CSC2=NS(=O)(=O)c3cc(F)ccc3N2)no1 the results were UPR CHOP act -1, Beta2AR agonist -13, XBP1 UPR activ 0 and Mdm2 MdmX PPI 25.
CC(C)(C)OC(=O)C[C@H]1C/C=C\C[C@H](CC(=O)N[C@H](CO)Cc2ccccc2)C(=O)N[C@@H](Cc2ccccc2)COC1=O was read as UPR CHOP act 1, Beta2AR agonist -1, XBP1 UPR activ 1 and Mdm2 MdmX PPI 1.
